PRMT1 inh: blocks human protein arginine methyltransferase 1; Q99873; recombinant PRMT1, activity-based probe fluorescence polarization; inhibition, % at 2.79 µM; hit rate 1.3% among 370,000; AID 652257;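 active = inhibition above about 21% made by adding two undisclosed values, limit read from the data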
HCV core dimer: blocks dimerization of HCV core protein; TR-FRET GST/Flag-core106 dimerization, 1536-well; inhibition, % at 5 µM; hit rate 0.33% among 300,000; AID 1899;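 active = inhibition above the mean of all tested compounds plus 3 SD, set per screening campaign, cut at about 45% in these data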
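test system = GST/Flag-tagged HCV core106 proteins | probe or stimulus = Eu donor and XL665 acceptor anti-tag antibodies | times = compound-protein-antibody incubation 4 h at 22.5 °C | signal = TR-FRET, excitation 340 nm, emission 617 and 671 nm | measure = percent inhibition of core106 dimerization signal | controls = wells lacking GST-core106 and wells with excess unlabelled core106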
A3A deaminase: blocks human APOBEC3A ssDNA deamination; P31941; recombinant A3A, FAM/TAMRA ssDNA deamination fluorescence; inhibition, % at 20 µM; hit rate 0.41% among 330,000; AID 493011;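 active = at least 40% inhibition at 20 µM here, with at most 30% in a related deaminase screen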;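 also: plate controls were A3A with DMSO for no effect and wells lacking A3A enzyme for full effect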
Target sequence (P31941 whole entry, looked up): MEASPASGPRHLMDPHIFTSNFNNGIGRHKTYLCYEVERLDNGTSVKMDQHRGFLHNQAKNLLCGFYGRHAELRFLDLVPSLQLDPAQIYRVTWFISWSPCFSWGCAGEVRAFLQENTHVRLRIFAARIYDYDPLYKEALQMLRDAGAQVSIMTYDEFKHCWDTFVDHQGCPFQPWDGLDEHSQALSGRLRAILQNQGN
ABHD5-PLIN5 inh: blocks binding of human ABHD5 to perilipin-5 | Q00G26+Q8WTS1 | Split G. princeps luciferase complementation, luminescence, 4 h | inhibition, % at 4 µM | hit rate 0.78% among 360,000 | AID 602281;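 active = inhibition above the mean inhibition across every tested compound plus 3 SD, cut at about 22% in these data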;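 also: 0% = DMSO only wells and the 100% control is not disclosed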
HCV NS3 hel inh: inhibitors of Hepatitis C virus NS3 helicase; NS3 helicase DNA unwinding, Cy5 molecular beacon fluorescence; inhibition, % at 10.9 µM; hit rate 0.56% among 290,000; AID 1800;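 active = inhibition above the mean of all tested compounds plus 3 SD, set per campaign, cut at about 35% in these data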;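 also: 0% = DMSO wells and 100% = thioflavine S control wells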
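Assay system: hepatitis C virus NS3 helicase domain fragment enzyme. Also added: annealed dual-labelled DNA beacon duplex, ATP-started. Timing: 1 h reaction at 25 °C, ATP-initiated. Technique: Cy5 fluorescence at 0 and 60 min, beacon hairpin quenching. Evaluation: % inhibition of unwinding. Replication: one well per compound.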
APOBEC3G inh: blocks human APOBEC3G single-stranded DNA deamination. inhibition, % at 20 µM. Q9HC16. recombinant A3G, ssDNA deamination FAM/TAMRA fluorescence. hit rate 0.28% among 330,000. AID 493012;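 active = inhibition of at least 40% at 20 µM, with no more than 30% in the related APOBEC3A deaminase screen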;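 also: plate controls were DMSO wells with A3G for no effect and wells lacking A3G enzyme for full effect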
Active calls of the source: *. Most compounds without a hit are left out; they make up all but 2.9% or so of the library.

How did Cc1cc(NC(=O)Cc2ccsc2)ccc1Br do in these assays?
PRMT1 inh: -4; HCV core dimer: 8; A3A deaminase: -4; ABHD5-PLIN5 inh: -6; HCV NS3 hel inh: -10; APOBEC3G inh: -12

What do the screens show for `O=C(O)c1ccccc1C(=O)Nc1ccc(S(=O)(=O)Nc2nccs2)cc1`?
PRMT1 inh: 24*; HCV core dimer: -8; A3A deaminase: 2; ABHD5-PLIN5 inh: 1; APOBEC3G inh: 6

How did Cc1cc(C)c(S(=O)(=O)/N=C2/C=C(Sc3ncn[nH]3)C(=O)c3ccccc32)cc1C do in these assays?
PRMT1 inh: 81*; HCV core dimer: -11; ABHD5-PLIN5 inh: 18; HCV NS3 hel inh: 18

How did Cc1ccc(S(=O)(=O)/N=C/N(C)C)cc1 do in these assays?
PRMT1 inh: -1; HCV core dimer: -9; A3A deaminase: 3; ABHD5-PLIN5 inh: -7; HCV NS3 hel inh: 7; APOBEC3G inh: -1

What do the screens show for `CCc1cc2cc(C(=O)Nc3ccc(C)cc3)sc2s1`?
PRMT1 inh: -2; HCV core dimer: 52*; A3A deaminase: 4; ABHD5-PLIN5 inh: -2; HCV NS3 hel inh: 15; APOBEC3G inh: 2

What do the screens show for `COc1ccc(CN2C(C(=O)NCC(C)C)CSCCS2(=O)=O)cc1` (stereo not drawn)?
PRMT1 inh: 0

How did O=C(c1ccc(Cl)cc1)c1ccc(CN2C(=O)c3ccccc3C2=O)o1 do in these assays?
PRMT1 inh: -2; HCV core dimer: 15; A3A deaminase: 0; ABHD5-PLIN5 inh: 1; HCV NS3 hel inh: 1; APOBEC3G inh: 0

How did Cc1cc(OC(=O)N2CCOCC2)cc(C)c1Cl do in these assays?
PRMT1 inh: 3; HCV core dimer: -2; A3A deaminase: 4; ABHD5-PLIN5 inh: -1; HCV NS3 hel inh: -3; APOBEC3G inh: 4

What do the screens show for `CCOC(=O)C1=C(C)NC(SC)=NC1c1ccc(OC)cc1` (stereo not drawn)?
PRMT1 inh: 2; HCV core dimer: -1; A3A deaminase: 22; ABHD5-PLIN5 inh: 2; HCV NS3 hel inh: 3; APOBEC3G inh: 17

Results for O=S(=O)(c1ccc(C2=CSC3=NCCN23)cc1)N1CCOCC1 ?
PRMT1 inh: 24*; HCV core dimer: -3; A3A deaminase: 1; ABHD5-PLIN5 inh: -6; HCV NS3 hel inh: 2; APOBEC3G inh: -2

What do the screens show for `O=C(O)c1cccc(N2C(=O)/C(=C/c3ccc(SCc4ccc(Cl)cc4)o3)SC2=S)c1`?
PRMT1 inh: 57*; ABHD5-PLIN5 inh: -14; HCV NS3 hel inh: 30

Results for O=C(CCCCCCCC(=O)c1ccccc1)c1ccccc1 ?
PRMT1 inh: -3; HCV core dimer: 3; A3A deaminase: -2; ABHD5-PLIN5 inh: 0; HCV NS3 hel inh: 0; APOBEC3G inh: -3

What do the screens show for `Cc1ccc2c(c1)C1C=CCC1C(C(=O)O)N2` (stereo not drawn)?
HCV core dimer: 94*; HCV NS3 hel inh: 37*

What do the screens show for `NS(=O)(=O)c1ccc(N=Nc2c(-c3ccccc3)[nH]n(-c3nc(-c4ccccc4)cs3)c2=O)cc1`?
PRMT1 inh: -2; HCV core dimer: 46*; A3A deaminase: 1; ABHD5-PLIN5 inh: 0; HCV NS3 hel inh: 7; APOBEC3G inh: -4

What do the screens show for `CCN1/C(=C/c2ccc3cc(C)ccc3[n+]2CC)Sc2ccccc21`?
PRMT1 inh: -14; HCV core dimer: -70; A3A deaminase: 59; ABHD5-PLIN5 inh: 23*; HCV NS3 hel inh: -24; APOBEC3G inh: 35

What do the screens show for `COC(=O)c1ccccc1-c1c2ccc(=N)cc-2oc2cc(N)ccc12`?
PRMT1 inh: active; A3A deaminase: -136; ABHD5-PLIN5 inh: -1; APOBEC3G inh: -430

Results for COC(=O)C1=C(C)N(Cc2ccccc2C(F)(F)F)C(=NCc2ccc(C(F)(F)F)cc2)NC1c1ccccc1 (stereo not drawn) ?
PRMT1 inh: 0

Results for CCOC(=O)[C@]12CCC=C1N(Cc1ccccc1)C(=O)[C@H](CC(=O)NCCC(C)C)C2 ?
PRMT1 inh: 2; ABHD5-PLIN5 inh: -3

What do the screens show for `CC1(C)Cc2c(C#N)c(N3CCN(C(=O)c4ccccc4Cl)CC3)nc(-c3ccco3)c2CS1`?
PRMT1 inh: 20; HCV core dimer: 81*; A3A deaminase: 15; ABHD5-PLIN5 inh: 29*; HCV NS3 hel inh: 28; APOBEC3G inh: 4

How did CCCCOc1cccc(C2C(C(=O)c3ccc(C)o3)=C(O)C(=O)N2c2nnc(C)s2)c1 (stereo not drawn) do in these assays?
PRMT1 inh: 23*; A3A deaminase: -8; ABHD5-PLIN5 inh: 4; HCV NS3 hel inh: 25; APOBEC3G inh: -10

Source: PubChem BioAssay
